Data published in ChEMBL document CHEMBL2346527, “Kinase scaffold repurposing for neglected disease drug discovery: discovery of an efficacious, lapatinib-derived lead compound for trypanosomiasis” (J Med Chem, 2013).
Calls of active or inactive are those of the source. The calls are words filed in the database; no cut-off is given here.

How the values were obtained:
[1] = system: Trypanosoma brucei brucei; assay: Antitrypanosomal activity against Trypanosoma brucei brucei CA427 infected in Swiss Webster mouse assessed as reduction in replication rate at 10 mg/kg, ip bid measured on day 3 by hemocytometer; format: functional, organism-based; set-up: dose 10 mg/kg
Outline: (§1)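 Mice were infected with 10^4 T. brucei brucei CA427 cells. From 24 h post-infection, they were dosed i.p. at 10 mg/kg twice per day (20 mg/kg/day). Blood parasitemia was measured each day against untreated control mice.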

Brain = assay: Drug uptake in BALB/c mouse brain at 40 mg/kg, po after 24 hrs; format: ADME, organism-based; set-up: dose 40 mg/kg, route oral; settings: in vivo
Outline: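 Mice received a single oral dose of 40 mg/kg. Drug levels in plasma and brain tissue were measured over 24 hours.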

Trypanosoma brucei [2] = assay: Inhibition of transferrin receptor-mediated endocytosis in bloodstream Trypanosoma brucei at 8 uM after 7 hrs by flow cytometry
[3] = system: Trypanosoma brucei brucei; assay: Antitrypanosomal activity against Trypanosoma brucei brucei CA427 infected in Swiss Webster mouse assessed as mouse mortality at 10 mg/kg, po bid by hemocytometer; format: functional, organism-based; set-up: dose 10 mg/kg
Outline: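 Mice were infected with 10^4 T. brucei brucei CA427 cells. From 24 h post-infection, they were dosed orally at 10 mg/kg twice per day (20 mg/kg/day). Daily parasitemia and survival were followed against untreated control mice.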

Trypanosoma brucei [4] = assay: Antitrypanosomal activity against bloodstream Trypanosoma brucei assessed as DNA profile alteration after 7 hrs by propidium iodide staining-based flow cytometry; format: functional, organism-based
Outline: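 Trypanosomes were incubated 7 h with drug or without (control), then stained with propidium iodide. Flow cytometry analysed 10,000 events, and DNA content per cell (2C, 2C-4C, 4C populations) was quantified.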

[5] = system: Trypanosoma brucei brucei; assay: Antitrypanosomal activity against Trypanosoma brucei brucei CA427 infected in Swiss Webster mouse assessed as delayed detection of trypanosomes in blood at 10 mg/kg, ip bid after 24 hrs by hemocytometer; format: functional, organism-based; set-up: dose 10 mg/kg; outline: as §1
Trypanosoma brucei [6] = assay: Antitrypanosomal activity against bloodstream Trypanosoma brucei assessed as reduction in 1K1N cells after 7 hrs by DAPI staining-based fluorescence microscopy; format: functional, organism-based
Outline: (§2)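 After 7 h with or without drug, trypanosomes were stained with DAPI and imaged by single-cell fluorescence microscopy with DIC. Nuclei (N) and kinetoplasts (K) were counted per cell to give the distribution of organelle configurations.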

Trypanosoma brucei [7] = assay: Reduction of 2C to 4C equivalents of DNA in bloodstream Trypanosoma brucei after 7 hrs by DAPI staining-based fluorescence microscopy (reference value: 40 %); format: functional; set-up: scale not given: the % may be the effect or the level left
Trypanosoma brucei [8] = assay: Antitrypanosomal activity against bloodstream Trypanosoma brucei assessed as increase in 1K2N cells after 7 hrs by DAPI staining-based fluorescence microscopy; format: functional, organism-based; outline: as §2
[9] = system: Trypanosoma brucei brucei; assay: Antitrypanosomal activity against Trypanosoma brucei brucei CA427 infected in Swiss Webster mouse assessed as mouse survival at 10 mg/kg, ip bid by hemocytometer (reference value: 5 days); format: functional; settings: route intraperitoneal
Mus musculus = assay: Toxicity in Swiss Webster mouse infected with Trypanosoma brucei brucei CA427at 40 mg/kg, po; format: organism-based; set-up: dose 40 mg/kg, route oral; settings: in vivo
Outline: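 Infection used 10^4 T. brucei brucei CA427 cells per mouse. Beginning 24 h later, mice received 40 mg/kg once per day in a multi-day regimen. Blood was checked for parasites over 3 days against untreated infected controls, and drug-related toxicity was noted.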

Trypanosoma brucei [10] = assay: Antitrypanosomal activity against bloodstream Trypanosoma brucei assessed as increase in 4C equivalents of DNA after 7 hrs by DAPI staining-based fluorescence microscopy (reference value: 25 %); format: functional
[11] = system: Trypanosoma brucei brucei; assay: Antitrypanosomal activity against bloodstream form Trypanosoma brucei brucei Lister 427 after 48 hrs by hemocytometer; format: functional, organism-based; settings: Lister 427, 48 h
Outline: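 Bloodstream Lister 427 cells were seeded at 2 × 10^3 cells/ml in HMI-9 medium and given drug from 200X DMSO stocks, with DMSO as control. Three independent experiments, each dose in duplicate (n = 6).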

## Fc1cccc(COc2ccc(Nc3ncnc4ccc(-c5cccc(N6CCOCC6)c5)cc34)cc2Cl)c1
[1]
  Activity: Active
Brain
  Drug uptake: 5%
Trypanosoma brucei [2]
  inhibition: inactive
[3]
  Activity: inactive
Trypanosoma brucei [4]
  Activity: Active
[5]
  Activity: Active
Trypanosoma brucei [6]
  Activity: Active
Trypanosoma brucei [7]
  Activity: 25%
Trypanosoma brucei [8]
  Activity: Active
[9]
  Survival: 9 days
Mus musculus
  Activity: Toxic
Trypanosoma brucei [10]
  Activity: 40%
[11]
  EC50: 42 nM
